From the RNAGym collection of RNA variant scans (doi:10.1126/science.aae0568)
This sample holds only a part of the variants without activity.

B1: tRNA (parent)
chain: GUUCCGUUGGCGUAAUGGUAACGCGUCUCCCUCCUAAGGAGAAGACUGCGGGUUCGAGUCCCGUACGGAACG

Variants of: B1
Assay: yeast fitness relative to wild type (ratio to wild type); higher = fitter; tRNA-Arg(CCU), competitive growth, 37 C, YPD
Method in brief: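 Changes in genotype frequencies gave Darwinian fitness relative to wild type. Frequencies were read by 100-nucleotide paired-end sequencing of gene amplicons before and after pooled Saccharomyces cerevisiae strains, carrying tRNA-Arg(CCU) gene variants at the native locus, were competed in YPD at 37°C for 24 hours in six replicates. A genotype was kept only with ≥ 100 starting reads, and estimates < 0.5 were set to 0.5.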

| Variant | yeast fitness |
| --- | --- |
| C11A U19C C31U U53A | ≤ 0.5 |
| C11A U19C U26C A40U G44C C46U U64G | 0.514 |
| C11A U19G A36G C62A A69C | ≤ 0.5 |
| C11A U19G A36G U53C U54C A69C | ≤ 0.5 |
| C11A U19G A36G U54C A65U | 0.538 |
| C11A U19G A36G U54C A69C | 0.54 |
| C11A U19G C49A | ≤ 0.5 |
| C11A U26A | 0.687 |
| C11A U26C C29G C31U G52C C55A U59G | ≤ 0.5 |
| C11A U28C A42G A43U C46U C62U | ≤ 0.5 |
| C11A U28C A69U | ≤ 0.5 |
| C11A U28C C46A C55U C61U | ≤ 0.5 |
| C11A U28G C33A A42C A65U | ≤ 0.5 |
| C11A U28G C33A A45G A65U | ≤ 0.5 |
| C11A U28G C34U | ≤ 0.5 |
| C11A U28G C34U G67A | ≤ 0.5 |
| C11A U28G G44C | 0.602 |
| C11A U32A C33U C66A | ≤ 0.5 |
| C11A U32A C33U G68C | ≤ 0.5 |
| C11A U32A C33U U47A | ≤ 0.5 |
| C11A U32A C33U U47A G63A | ≤ 0.5 |
| C11A U32A C34A A65C | ≤ 0.5 |
| C11A U32C | 0.739 |
| C11A U32C G67A | 0.606 |

| Variant | yeast fitness |
| --- | --- |
| C11A U32G C61A | 0.58 |
| C11A U35A | 0.535 |
| C11A U35A A37C A43G | 0.511 |
| C11A U35A A37U | ≤ 0.5 |
| C11A U35A G52A | ≤ 0.5 |
| C11A U35A U53A | ≤ 0.5 |
| C11A U35G C46A C49U C60U | ≤ 0.5 |
| C11A U35G G67A | 0.52 |
| C11A U47C | 0.689 |
| C11A U47C C62A | ≤ 0.5 |
| C11A U47C G52C | ≤ 0.5 |
| C11A U53G | 0.577 |
| C11A U54A | 0.602 |
| C11A U54C | 0.596 |
| C11A U54C A57U | 0.565 |
| C11A U59C | 0.527 |
| C11A U59C C60A U64A | ≤ 0.5 |
| C11A U59G G63C | ≤ 0.5 |
| C11A U64C | 0.638 |
| C11G A14C A37C G44C | ≤ 0.5 |
| C11G A14C A57C C61A A69C | 0.581 |
| C11G A14C C30G A45G A57G | ≤ 0.5 |
| C11G A14C C30U G67U | ≤ 0.5 |
| C11G A14C C33G A45U C62G A65G | ≤ 0.5 |

| Variant | yeast fitness |
| --- | --- |
| C11G A14C G18C C29G C49U A65C | ≤ 0.5 |
| C11G A14G A21U A40U U54A C55U | ≤ 0.5 |
| C11G A14G A37G G44A C60A C62U U64C G68A A69C | ≤ 0.5 |
| C11G A14G A37G G44A G63A | 0.55 |
| C11G A14G C27A G38A A65C | ≤ 0.5 |
| C11G A14G G17A G48C C62U C66G A70G | ≤ 0.5 |
| C11G A14G G18C A20U C33U C62U G63A | ≤ 0.5 |
| C11G A14G G48A C55U A65C | 0.759 |
| C11G A14G G48A C55U C66U G68C A69U | ≤ 0.5 |
| C11G A14G G63A C66U | ≤ 0.5 |
| C11G A14G U35A C66U | 0.535 |
| C11G A14U A21U A69U | ≤ 0.5 |
| C11G A14U A42U | 0.638 |
| C11G A14U A43U G52A G68C A69G | 0.636 |
| C11G A14U C24A A57C | 0.572 |
| C11G A14U C24A C60A | ≤ 0.5 |
| C11G A14U G17A A36G G41A | 0.582 |
| C11G A14U G17A A36G G41A U53A G58C A70C | ≤ 0.5 |
| C11G A14U G17A C61G C62G | ≤ 0.5 |
| C11G A15C C24G C46A C66U | ≤ 0.5 |
| C11G A15C C24U A43U C66U | ≤ 0.5 |
| C11G A15C C24U A43U G68A | ≤ 0.5 |
| C11G A15C C29U G41C G52A | ≤ 0.5 |
| C11G A15C C34U G48A C55U | 0.759 |

| Variant | yeast fitness |
| --- | --- |
| C11G A15C C34U U47C G48A C55U | ≤ 0.5 |
| C11G A15C G41A C49G | ≤ 0.5 |
| C11G A15C U47G | ≤ 0.5 |
| C11G A15G | 0.596 |
| C11G A15G A21G A37G A57U C60U C62G | ≤ 0.5 |
| C11G A15G A45C C46A A65C | ≤ 0.5 |
| C11G A15G C22A A37U A65C C66G | ≤ 0.5 |
| C11G A15G C22A U26A A40U C49U | ≤ 0.5 |
| C11G A15G C33G A37G | ≤ 0.5 |
| C11G A15G C33G A37G C60A | 0.582 |
| C11G A15G C33G G52C A69C | ≤ 0.5 |
| C11G A15G U26A U32A G38A A40C | 0.546 |
| C11G A15G U26A U32A G38A A40C G58A | ≤ 0.5 |
| C11G A15G U28G C29U C33G C46G A57C | ≤ 0.5 |
| C11G A15G U54G | ≤ 0.5 |
| C11G A15U C22U A42G C66U | ≤ 0.5 |
| C11G A15U C24G A40G A42U | ≤ 0.5 |
| C11G A15U C24G A40G C61A | ≤ 0.5 |
| C11G A15U C31A G58C A70C | ≤ 0.5 |
| C11G A15U C34A A42C | ≤ 0.5 |
| C11G A15U C34A A42C G48A | 0.619 |
| C11G A15U C34A A42C G48A C55U | ≤ 0.5 |
| C11G A15U C55U | ≤ 0.5 |
| C11G A20C | 0.615 |

| Variant | yeast fitness |
| --- | --- |
| C11G A20C A42C A57U | ≤ 0.5 |
| C11G A20C A42C C49U A57U | ≤ 0.5 |
| C11G A20C A43G U59C | ≤ 0.5 |
| C11G A20C A45G A70U | ≤ 0.5 |
| C11G A20C C24G | ≤ 0.5 |
| C11G A20C C24G A37G | 0.542 |
| C11G A20C C24G C66U | ≤ 0.5 |
| C11G A20C C24G G63A C66U | ≤ 0.5 |
| C11G A20C C24U A36C C66U G67A | ≤ 0.5 |
| C11G A20C C24U A36C U47A C66U | ≤ 0.5 |
| C11G A20C C24U A36C U47A G56C C60G | ≤ 0.5 |
| C11G A20C C49G | ≤ 0.5 |
| C11G A20C C55A G67C | ≤ 0.5 |
| C11G A20G C24U C31G | ≤ 0.5 |
| C11G A20G C24U U28C | ≤ 0.5 |
| C11G A20G C62A | ≤ 0.5 |
| C11G A20G U47G | ≤ 0.5 |
| C11G A20G U53C | ≤ 0.5 |
| C11G A20U | 0.692 |
| C11G A20U C22G A43C | ≤ 0.5 |
| C11G A20U C24A G25C A40G G58C | ≤ 0.5 |
| C11G A20U C24A G25C A43U | ≤ 0.5 |
| C11G A20U C27G C29U C62U | ≤ 0.5 |
| C11G A20U C30G C34A A43C A69C | 0.76 |

| Variant | yeast fitness |
| --- | --- |
| C11G A20U C30G C49G U53G | 0.571 |
| C11G A20U G38C G50A | 0.569 |
| C11G A20U G56A C60U | 0.678 |
| C11G A21C A36U | 0.511 |
| C11G A21C C22G C30G A45U | 0.558 |
| C11G A21C U26A C34U | ≤ 0.5 |
| C11G A21G C29G A40C U54A | ≤ 0.5 |
| C11G A21G C31G A42G | ≤ 0.5 |
| C11G A21G G23C C30A | 0.733 |
| C11G A21G G38C G41C C55A A65C | 0.525 |
| C11G A21G G44C C61A C62U C66U | ≤ 0.5 |
| C11G A21U A36U | ≤ 0.5 |
| C11G A21U A40U U54A | 0.681 |
| C11G A21U C24G G51A | ≤ 0.5 |
| C11G A21U C27A C61G | 0.531 |
| C11G A21U C31G | ≤ 0.5 |
| C11G A21U C55U | ≤ 0.5 |
| C11G A21U G51C | ≤ 0.5 |
| C11G A21U U26C U53G | 0.696 |
| C11G A21U U35A | ≤ 0.5 |
| C11G A36C A43U | ≤ 0.5 |
| C11G A36C G56A A65G | ≤ 0.5 |
| C11G A36C G68A | 0.506 |
| C11G A36G | 0.692 |

| Variant | yeast fitness |
| --- | --- |
| C11G A36G G39A G56A | ≤ 0.5 |
| C11G A36G G67U A69C | ≤ 0.5 |
| C11G A36U | ≤ 0.5 |
| C11G A36U A37U C55U | ≤ 0.5 |
| C11G A36U A45U G51C C55U | ≤ 0.5 |
| C11G A36U C66U | ≤ 0.5 |
| C11G A36U U54A U64C A69U | ≤ 0.5 |
| C11G A37C | 0.606 |
| C11G A37C A42G | ≤ 0.5 |
| C11G A37C C46G G48A | ≤ 0.5 |
| C11G A37C C46G G48A C49U | ≤ 0.5 |
| C11G A37C C62G C66U | ≤ 0.5 |
| C11G A37C C66G G68U | ≤ 0.5 |
| C11G A37C G51A G67A | ≤ 0.5 |
| C11G A37G G51C A57G C66U | ≤ 0.5 |
| C11G A37G G52C A70U | 0.57 |
| C11G A37U C55U A57C | ≤ 0.5 |
| C11G A40C C61U | ≤ 0.5 |
| C11G A40G | 0.567 |
| C11G A40G A45G G52A | 0.577 |
| C11G A40G C60U U64C | ≤ 0.5 |
| C11G A40G C61A | 0.605 |
| C11G A42C A57U | 0.564 |
